Source: ChEMBL document CHEMBL4513216, “Probing the Open Global Health Chemical Diversity Library for Multistage-Active Starting Points for Next-Generation Antimalarials” (ACS Infect Dis, 2020)

Experiment: Toxicity liver stage against HepG2, at 10uM
Assay type: cell-based
Design: test concentration 10 uM, cell line HepG2-A16-CD81EGFP
Settings: human, HepG2-A16-CD81EGFP cells; read-out: INHIBITION
Method in brief: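 Uninfected HepG2-A16-CD81EGFP cells, 3 × 10^3 per well, 1536-well, plated on prespotted compound at 10 μM final, parasite-free screening media added to match infected plates; puromycin 10 μM positive, DMSO 0.5% negative; run in parallel with 48 h PbLuc assay at 37 °C, 5% CO2; viability by CellTiter-Glo luminescence, normalized to controls.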

**Q.** Which cytotoxicity at 10 µM does the source give for Cc1cccc(NC(=O)N2CC(C(=O)NC(C)C)C3(CCOCC3)C2)c1 (stereo unspecified) here?
**A.** -75%

**Q.** For Cc1nc2c(c(N(C)C)n1)CCN(C(=O)c1ccc(N)nc1)C2, which cytotoxicity at 10 µM is on record?
**A.** -8.26%

**Q.** With CCN(CCOC)C(=O)c1ccc2c(c1)nc(N1CC[C@H](O)C1)n2C as the molecule, how does the cytotoxicity at 10 µM read?
**A.** -2.96%

**Q.** Which cytotoxicity at 10 µM does the source give for CCC(O)CNc1ccc(-c2nc(CC(C)C)no2)cn1 (stereo unspecified) here?
**A.** -6.19%

**Q.** Which cytotoxicity at 10 µM does the source give for Cc1ccccc1C(C(=O)N(Cc1cnn(C)c1)CC(C)C)N(C)C (stereo unspecified) here?
**A.** 2.66%

**Q.** With CC(C)(CN1C[C@H](Nc2ncccn2)[C@@H](C2CC2)C1)N1CCOCC1 as the molecule, how does the cytotoxicity at 10 µM read?
**A.** 5.41%

**Q.** Which cytotoxicity at 10 µM does the source give for CCC[C@H]1CN(C(=O)c2ccc3[nH]c(CO)nc3c2)C[C@@H]1N here?
**A.** 3.96%

**Q.** Which cytotoxicity at 10 µM does the source give for Cc1nc(C(C)C)sc1C(=O)N1CCC(N2CCSCC2)CC1 here?
**A.** -3.54%

**Q.** With CNc1ncc(C(=O)N[C@H]2CN(CCCSC)C[C@@H]2C2CC2)cn1 as the molecule, how does the cytotoxicity at 10 µM read?
**A.** 1.33%

**Q.** Which cytotoxicity at 10 µM does the source give for CCN(CC)c1ncccc1CNC(=O)c1cc2nc(C)cc(C)n2n1 here?
**A.** 6.43%

**Q.** Which cytotoxicity at 10 µM does the source give for O=C(O)CC[C@@H]1CN(c2ncccc2F)CC[C@@H]1N1CCOCC1 here?
**A.** -9.11%

**Q.** For CC(Nc1ncnc2c1CCNCC2)c1nc2c(s1)CCCC2 (stereo unspecified), which cytotoxicity at 10 µM is on record?
**A.** 1.28%

**Q.** Which cytotoxicity at 10 µM does the source give for O=C(CCc1cc(Cl)no1)N1CCCCC1CCN1CCOCC1 (stereo unspecified) here?
**A.** -9.97%

**Q.** With Clc1ccccc1OC1CN(CC2CCOC2)C1 (stereo unspecified) as the molecule, how does the cytotoxicity at 10 µM read?
**A.** -0.745%

**Q.** For CCCc1ccc(CN2CCC3(CCC(=O)N(C(C)C(=O)O)C3)CC2)o1 (stereo unspecified), which cytotoxicity at 10 µM is on record?
**A.** -2.69%

**Q.** For CCN1CC(C(=O)NCCc2csc(-c3ccncc3)n2)CCC1=O (stereo unspecified), which cytotoxicity at 10 µM is on record?
**A.** -11.3%

**Q.** For COc1ccc(F)c(-c2ccnc(N)c2)c1, which cytotoxicity at 10 µM is on record?
**A.** 8.52%

**Q.** For O=C(O)CC1COCCN1Cc1ccccc1OCCc1ccccc1 (stereo unspecified), which cytotoxicity at 10 µM is on record?
**A.** 2.4%

**Q.** For O=C(NCCC1CN(Cc2c[nH]cn2)CCO1)Nc1ccccc1 (stereo unspecified), which cytotoxicity at 10 µM is on record?
**A.** -1.92%

**Q.** Which cytotoxicity at 10 µM does the source give for CCC(=O)N1CCC2(CC1)c1nc[nH]c1CCN2S(C)(=O)=O here?
**A.** -11.4%

**Q.** For COc1ccccc1C1CNC(=O)c2nc(-c3ncc[nH]3)[nH]c2C1 (stereo unspecified), which cytotoxicity at 10 µM is on record?
**A.** -8.6%

**Q.** With c1ccc(Cc2noc(CN3CCCCC3Cn3cccn3)n2)cc1 (stereo unspecified) as the molecule, how does the cytotoxicity at 10 µM read?
**A.** -0.945%

**Q.** Which cytotoxicity at 10 µM does the source give for Cc1csc(C2CCCCN2C(=O)c2c[nH]c(C)n2)n1 (stereo unspecified) here?
**A.** -33.7%

**Q.** With Cc1noc(Cl)c1CCC(=O)N1CCN(Cc2ccncc2)CC1 as the molecule, how does the cytotoxicity at 10 µM read?
**A.** -14.2%

**Q.** With Cc1nc(C)n(CC2CN(Cc3ccc4c(c3)OCCO4)CCO2)n1 (stereo unspecified) as the molecule, how does the cytotoxicity at 10 µM read?
**A.** -3.63%

**Q.** Which cytotoxicity at 10 µM does the source give for O=C(CCc1ccccc1F)N1CCC(Nc2cccnn2)CC1 here?
**A.** -3.78%

**Q.** With c1cnn(CC2CN(Cc3nnc(C4CC4)o3)CCO2)c1 (stereo unspecified) as the molecule, how does the cytotoxicity at 10 µM read?
**A.** -5.09%

**Q.** With CN(C)c1ccc(C(=O)N2CCN(c3cnccn3)CC2)cn1 as the molecule, how does the cytotoxicity at 10 µM read?
**A.** -4.98%

**Q.** For Cc1noc(C)c1CCC(=O)N1CCCN(C)CC1, which cytotoxicity at 10 µM is on record?
**A.** -14.1%

**Q.** With Cc1noc(C)c1CCC(=O)N1CCN(Cc2cscn2)CC1 as the molecule, how does the cytotoxicity at 10 µM read?
**A.** -6.28%

**Q.** For Cc1ccc(CC(=O)N2CCC(Nc3ccc(C)nn3)CC2)cn1, which cytotoxicity at 10 µM is on record?
**A.** -4.75%

**Q.** Which cytotoxicity at 10 µM does the source give for CC(C)c1nccn1C1CCCN(C(=O)c2cn3cccnc3n2)C1 (stereo unspecified) here?
**A.** -3.63%

**Q.** Which cytotoxicity at 10 µM does the source give for Cc1cccc(OCCCN2CCC(N(C)Cc3noc(C)n3)C2)c1 (stereo unspecified) here?
**A.** -2.61%

**Q.** With CCN1CCN(CCNC(=O)c2sc(C)nc2C)CC1 as the molecule, how does the cytotoxicity at 10 µM read?
**A.** 0.927%

**Q.** For COCCc1noc(CN2CCCC2Cn2nc(C)cc2C)n1 (stereo unspecified), which cytotoxicity at 10 µM is on record?
**A.** -1.92%

**Q.** Which cytotoxicity at 10 µM does the source give for CC(C)c1nc(C2CCCN(C(=O)c3ccc4c(c3)COC4)C2)no1 (stereo unspecified) here?
**A.** -7%

**Q.** With COc1ccc(CC(=O)N2CCCC2Cn2cc(C)cn2)cc1OC (stereo unspecified) as the molecule, how does the cytotoxicity at 10 µM read?
**A.** -17.9%

**Q.** With CC(C)c1nccn1C1CCCN(C(=O)c2cccc3[nH]ncc23)C1 (stereo unspecified) as the molecule, how does the cytotoxicity at 10 µM read?
**A.** -0.35%

**Q.** Which cytotoxicity at 10 µM does the source give for Cc1occc1CN(C)Cc1nc2c(cnn2C)c(=O)[nH]1 here?
**A.** 2.11%

**Q.** For CSCCC(=O)NS(=O)(=O)c1ccc2c(c1)OCCO2, which cytotoxicity at 10 µM is on record?
**A.** -14.7%

**Q.** For O=C(Cc1ccccc1)N1CCN(Cc2noc(C3CC3)n2)CC1, which cytotoxicity at 10 µM is on record?
**A.** 1.15%

**Q.** For Cc1cc(C)n(C2CCCN(C(=O)c3cnc4onc(C)c4c3)C2)n1 (stereo unspecified), which cytotoxicity at 10 µM is on record?
**A.** 5.17%

**Q.** Which cytotoxicity at 10 µM does the source give for Cn1cc(CN(Cc2ccccc2)Cc2ccccn2)cn1 here?
**A.** 19.1%

**Q.** For Cn1cccc1C(=O)N1CCO[C@H]2[C@H](OCc3cccnc3)CC[C@@H]21, which cytotoxicity at 10 µM is on record?
**A.** 7.2%

**Q.** For Cn1cccc1C(=O)N1CC[C@@H]2[C@@H]1CC(=O)N2CCN1CCOCC1, which cytotoxicity at 10 µM is on record?
**A.** -7.41%

**Q.** Which cytotoxicity at 10 µM does the source give for CN1CC(=O)N(c2ccsc2)CC12CCN(C(=O)Nc1ccccc1)C2 (stereo unspecified) here?
**A.** -78.7%

**Q.** With CC1c2ncc(Cn3cncn3)n2CCN1C1CCOCC1 (stereo unspecified) as the molecule, how does the cytotoxicity at 10 µM read?
**A.** 4.28%

**Q.** For c1ccc(OCC2C[C@@H]3[C@@H](C2)OCCN3CC2CCOCC2)nc1 (stereo partly specified), which cytotoxicity at 10 µM is on record?
**A.** 2.75%

**Q.** Which cytotoxicity at 10 µM does the source give for CN(C)[C@@H]1CCN(CC2CC2)[C@H]1Cc1cnn(C)c1 here?
**A.** -76.9%

**Q.** With CC(C)(C)n1cc(CNC2CCN(C(=O)c3ccoc3)CC2)cn1 as the molecule, how does the cytotoxicity at 10 µM read?
**A.** 6.35%

**Q.** Which cytotoxicity at 10 µM does the source give for COCCN1CC[C@H]2OCC[C@@H](C(=O)N3CCCO3)[C@H]2C1 here?
**A.** 4.55%

**Q.** Which cytotoxicity at 10 µM does the source give for O=C(c1ccco1)N1CCCC2(CN(Cc3cccs3)CCO2)C1 (stereo unspecified) here?
**A.** -2.3%

**Q.** Which cytotoxicity at 10 µM does the source give for O=C1CCCC2=C1C(c1ccccc1Cl)C1C(=O)NN=C1N2 (stereo unspecified) here?
**A.** -11.6%

**Q.** For CCCc1cc(N2CCC(NC3CCC(O)CC3)CC2)nc(C)n1 (stereo unspecified), which cytotoxicity at 10 µM is on record?
**A.** -4.35%

**Q.** With CC(C)c1cc(C(=O)N2C[C@@H]3CC[C@H]2CN(Cc2cccnc2)C3)no1 as the molecule, how does the cytotoxicity at 10 µM read?
**A.** 2.55%

**Q.** With COc1cc(N2C[C@H]3CC[C@@H](C2)N(CC2CCC2)C3=O)ncn1 as the molecule, how does the cytotoxicity at 10 µM read?
**A.** -1.15%
